From ChEMBL document CHEMBL1124445, “Synthesis and pharmacology of a series of 3- and 4-(phosphonoalkyl)pyridine- and -piperidine-2-carboxylic acids. Potent N-methyl-D-aspartate receptor antagonists” (J Med Chem, 1989)

Tests used:
Mus musculus = test: Ability to protect against NMDA-induced lethality in mice after intraperitoneal administration; assay type: functional; settings: ip, read-out: MED
Outline: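 Mice received the test drug ip 30 min before NMDA at 200 mg/kg ip; compounds were racemic. Five animals per dose. The endpoint was survival for more than 30 min after the NMDA injection. MED is the dose at which at least three of the five mice survived. The highest dose tested was 160 mg/kg.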

[1] = Compound was evaluated for the inhibition of the binding of [3H]CPP against NMDA in mice
[2] = Compound was evaluated for the inhibition of the binding of [3H]CPP against N-methyl-D-aspartate glutamate receptor in mice
Outline: (§1)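 Racemic compounds tested for displacement of [3H]CPP binding to the NMDA receptor. Affinity reported as IC50 in nM.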

[3] = Percent displacement determined by inhibition of [3H]-CPP binding against N-methyl-D-aspartate glutamate receptor in mice at 10 uM
[4] = Compound was evaluated for the inhibition of the binding of [3H]-CPP against NMDA receptor in mice; outline: as §1
[5] = Percent displacement determined by inhibition of [3H]CPP binding against NMDA receptor in mice at 10 uM

For `NC(CCCCCP(=O)(O)O)C(=O)O` (stereo unspecified) [AP-7], the minimal effective dose (Mus musculus) was 160 mg/kg and the IC50 [1] was 320 nM.

Compound `O=C(O)C1CN(CCCP(=O)(O)O)CCN1` (stereo unspecified) has a minimal effective dose (Mus musculus) of 2.5 mg/kg and an IC50 [2] of 72 nM.

For `O=C(O)c1cc(CCCP(=O)(O)O)ccn1`, the minimal effective dose (Mus musculus) was > 160 mg/kg and the Displacement [3] was 34%.

With `O=C(O)[C@@H]1C[C@H](CCCCP(=O)(O)O)CCN1` the minimal effective dose (Mus musculus) was > 160 mg/kg and the Displacement [3] was 26%.

In the case of `O=C(O)c1ncccc1/C=C\P(=O)(O)O`, the minimal effective dose (Mus musculus) is reported as > 160 mg/kg and the Displacement [3] is reported as 20%.

`O=C(O)[C@@H]1C[C@H](CP(=O)(O)O)CCN1` [SELFOTEL] showed a minimal effective dose (Mus musculus) of 10 mg/kg and an IC50 [4] of 95 nM.

In the case of `O=C(O)c1ncccc1CCP(=O)(O)O`, the minimal effective dose (Mus musculus) is reported as > 160 mg/kg and the IC50 [4] is reported as 3500 nM.

With `O=C(O)[C@H]1NCCC[C@H]1CCP(=O)(O)O` the minimal effective dose (Mus musculus) was 160 mg/kg and the IC50 [4] was 1000 nM.

With `O=C(O)c1ncccc1CP(=O)(O)O` the minimal effective dose (Mus musculus) was > 160 mg/kg and the Displacement [5] was -18%.

For `O=C(O)[C@@H]1C[C@H](CCP(=O)(O)O)CCN1`, the minimal effective dose (Mus musculus) was > 160 mg/kg and the IC50 [2] was 6600 nM.

With `O=C(O)c1ncccc1/C=C/P(=O)(O)O` the minimal effective dose (Mus musculus) was > 160 mg/kg and the Displacement [3] was 26%.

For `O=C(O)c1cc(CCCCP(=O)(O)O)ccn1`, the minimal effective dose (Mus musculus) was > 160 mg/kg and the Displacement [3] was 25%.

For `O=C(O)c1cc(CCP(=O)(O)O)ccn1`, the minimal effective dose (Mus musculus) was > 160 mg/kg and the IC50 [2] was 3500 nM.

For `O=C(O)[C@H]1NCCC[C@H]1CP(=O)(O)O`, the Displacement [3] was 19%.

For `O=C(O)[C@@H]1C[C@H](CCCP(=O)(O)O)CCN1`, the minimal effective dose (Mus musculus) was 40 mg/kg and the IC50 [2] was 120 nM.

With `O=C(O)c1cc(CP(=O)(O)O)ccn1` the minimal effective dose (Mus musculus) was > 160 mg/kg and the Displacement [5] was 4%.
